# Only a selection was taken, and hits are over-represented in it overall.
# ROMK primary = modulators of human ROMK potassium channel; P48048; AID 1918; B-score at 10 µM; 130,000 tested, 2% active; Tet-inducible ROMK, thallium flux fluorescence; actives lie on both sides;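 active = signal ratio slope over the read window, or its plate-corrected B-score, at least 3 SD from the plate mean, either direction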;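 note: B-score of the F/F0 ratio slope over 7 to 12 s after thallium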
# Target sequence (P48048 whole entry, looked up): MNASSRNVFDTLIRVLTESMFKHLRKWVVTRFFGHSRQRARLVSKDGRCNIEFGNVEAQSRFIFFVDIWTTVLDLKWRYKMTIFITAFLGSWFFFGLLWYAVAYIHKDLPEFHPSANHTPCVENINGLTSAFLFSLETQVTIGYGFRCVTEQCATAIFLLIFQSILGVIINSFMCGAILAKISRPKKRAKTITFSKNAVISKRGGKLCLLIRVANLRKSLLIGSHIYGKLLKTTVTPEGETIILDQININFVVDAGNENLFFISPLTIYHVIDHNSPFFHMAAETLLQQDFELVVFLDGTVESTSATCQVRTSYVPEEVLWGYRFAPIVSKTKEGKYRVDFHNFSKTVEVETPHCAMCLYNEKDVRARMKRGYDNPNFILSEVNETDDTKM
# Calb biofilm kill = mixture kills Candida albicans biofilm cells | AID 1242 | C. albicans biofilm persisters + clotrimazole, fluorescence viability; primary screen in compound mixtures of four per well | 120,000 tested, 0.02% active | inhibition, % at 7.6 µM;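 active = inhibition above 30.3% in the primary screen of four-compound pools, then above 30% when the compound was retested; inconclusive = passed the primary limit but could not be retested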;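 note: compounds exposed to preformed 24 h biofilms for 48 h; 0% = untreated biofilm control and 100% = clotrimazole plus chlorhexidine kill blank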
#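 Incubation: 24 h biofilm formation, then 48 h compound exposure, 37 °C | Material: C. albicans biofilms | Buffer or medium: RPMI/MOPS medium, pH 7.0 | Measured by: 2-h Alamar Blue fluorescence, 535/590 nm excitation/emission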
# ROMK hit retest = confirmation of human ROMK potassium channel modulators. shares compounds with ROMK primary. ROMK thallium flux, fluorescence ratio; stronger effect = lower value. normalized thallium flux (F/F0 slope) at 10 µM. 3,000 tested, 54% active;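 active = Flux at 10 µM at least 3 SD below or above vehicle control mean in one or both replicates; inconclusive = no clear call, values can overlap the other calls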
# * marks the source's active call; other numbers are inactive results; ? = inconclusive; · = not tested or not shown.
SMILES,ROMK primary,Calb biofilm kill,ROMK hit retest
O=[N+]([O-])c1ccc(-c2ccc(/C=N/Nc3nc(NCc4ccccc4)nc(N4CCOCC4)n3)o2)cc1,-3.9*,10,0.063*
Cc1cc(C)cc(Oc2ccccc2CO)c1,-0.094,10,·
CCOP(=O)(OCC)c1nc(-c2ccccc2)oc1NCc1ccccc1,0.099,8,·
CCOC(=O)C1=C(O)/C(=C/c2ccc(OCC(=O)O)c(OC)c2)SC1=Nc1ccc(OC)cc1,·,21,0.081
O=c1oc2ccc3ccccc3c2cc1-c1nnc(-c2ccccc2)o1,-0.5,·,·
COc1ccc(C2=NOC(C(=O)NCc3ccco3)C2)cc1 (configuration not stated),3.9*,·,?
Cc1c(Cl)c(C(=O)N2CCCC2)nn1C,0.17,14,·
COc1cc(C2=NOC(C(=O)NCc3ccco3)C2)cc(OC)c1OC (configuration not stated),-0.044,·,·
Cc1cc(=O)oc2cc(NC(=S)NCc3ccccn3)ccc12,-6.6*,-6,0.047*
CN(c1ccccc1)S(=O)(=O)c1cccc(NC(=O)c2ccncc2)c1,·,9,0.081
O=C(CCN1CCN(C/C=C/c2ccccc2)CC1)Nc1ccc(Cl)cc1,·,6,·
O=C(NCC1CCCN(Cc2ccc3nonc3c2)C1)c1cccc(C(F)(F)F)c1 (configuration not stated),·,12,·
O=S(=O)(Nc1ccc(N2CCCCC2)cc1)c1ccc(F)c(F)c1,·,8,·
CC(C)CC(C(=O)N1CCc2ccccc2C1)N1C(=O)c2ccccc2C1=O (configuration not stated),-3.5*,·,0.057*
Cc1ccc(NC(=O)N2CCCN(Cc3ccc(F)cc3)C2)cc1C,-4*,·,0.056*
FC(F)(F)c1ccc(Oc2ccc3cc(Br)ccc3c2)nc1,·,8,·
C=CCN(C(=O)CSc1nc2c(sc3ccccc32)c(=O)n1CCN(CC)CC)c1ccccc1,1.7,11,·
C=CCn1c(SCC(=O)N2CCc3ccccc3C2)nc2sc(C)c(C)c2c1=O,·,10,·
Cc1cc(C)nc(SCc2cc(=O)c(OC(=O)c3cc([N+](=O)[O-])ccc3Cl)co2)n1,·,19,·
CCCCCCCCCCCCCCCCn1cc[n+](C)c1,-2.2,26,0.065*
COc1ccc(/C=C(/C(=O)c2ccc(Cl)cc2Cl)n2cncn2)cc1,-1.5,·,·
COc1ccccc1N1CCN(C(=O)CSc2nc3ccccc3o2)CC1,-0.28,·,·
CC(C)N=C(NS(=O)(=O)c1ccc(Br)cc1)c1ccc(Cl)cc1,0.14,17,·
CC(=O)c1c(C)[nH]c(C(=O)NCc2cccc(Cl)c2)c1C,-1.6,16,·
Cc1ccc(OCCCSc2ncccn2)cc1C,·,2,·
SMILES,ROMK primary,Calb biofilm kill,ROMK hit retest
COC(=O)c1ccc(N2CCN(C(C)=O)CC2)c(NC(=O)COc2ccccc2C)c1,-0.36,7,·
CCOC(=O)C1CCN(c2ncnc3c2oc2ccccc23)CC1,-2.6,·,·
CC1(C)Cc2c(c(-c3ccccc3)[nH]c(=O)c2C#N)CS1,0.62,·,·
CCOC(=O)C1CCN(C(=O)Nc2cccc(Cl)c2)CC1,-0.13,8,·
O=C(O)c1cc(O)ccc1NC(=O)c1cccc2ccccc12,·,23,·
COCC(C)NC(=O)CSc1nnc(-c2cccc(S(=O)(=O)N3CCCCC3)c2)o1 (configuration not stated),0.064,9,·
Fc1cccc(NC(=S)NCc2ccccn2)c1,1.9,12,·
CC1(C)CNC(=O)c2sc(N3CCCCC3)nc2C1,0.49,·,·
CCCCCC1CCC(c2ccc(/C(N)=N/O)cc2)CC1 (configuration not stated),·,8,·
COc1cc(C(=O)Nc2ccc3oc(-c4cccnc4)nc3c2)cc(OC)c1OC,-0.76,11,0.079
COc1ccc(OC)c(C2CC(c3c(-c4ccccc4)c4cc(Cl)ccc4[nH]c3=O)=NN2S(C)(=O)=O)c1 (configuration not stated),·,·,?
COc1ccc(C2=C(SC)CC2=NC(C)(C)C)cc1,-4.7*,-2,0.046*
O=C(C1CCN(S(=O)(=O)c2cccnc2)CC1)N1CCCCC1,-1.2,·,·
O=C(Cn1cc[n+](CC(=O)c2ccc(Cl)cc2Cl)c1)c1ccc(Cl)cc1Cl,-3*,9,0.08
CCOc1ccc(C2C(C(=O)Nc3cc(C)on3)c3ccccc3C(=O)N2CCN2CCOCC2)cc1 (configuration not stated),-4.1*,-1,0.08
COc1cc(/C=C(/C#N)C(=O)Nc2ccccc2)ccc1OCc1ccc(C(=O)O)cc1,-2.5*,20,0.053*
COc1ccc(C2=CC(=O)N(Nc3ccccc3)C2=O)cc1,-2,7,·
Cc1cnc2ncc3sccc3c2c1,-3.6*,5,0.059*
COc1cc(/C=C/C(=O)OCC(=O)Nc2ccc(NC(C)=O)cc2)cc(S(=O)(=O)N2CCc3ccccc32)c1OC,-0.35,3,·
CCc1cccc(C)c1NC(=O)C1CN(S(=O)(=O)c2ccccc2)CCN1S(=O)(=O)c1ccccc1 (configuration not stated),-1.2,-5,·
COc1cc(/C=C(\C#N)C(=O)NCC2CCCO2)ccc1OCCC(C)C (configuration not stated),·,22,·
COc1ccc(N(C(=O)CCl)C(C(=O)NCCc2ccccc2)c2cccs2)cc1Cl (configuration not stated),-3.3*,19,0.063*
O=C(N/N=C/c1ccc2c(c1)OCO2)c1cc(-c2ccncc2)nc2ccccc12,2,7,·
O=C(c1ccccc1F)N1CCN(c2ccc([N+](=O)[O-])c(NCC3CCCO3)c2)CC1 (configuration not stated),-1.5,7,·
Cc1ccc(C)c2nc3sc(C(=O)O)cc3cc12,0.052,21,·
SMILES,ROMK primary,Calb biofilm kill,ROMK hit retest
CN1CCN(C(=O)/C(C#N)=C/c2ccc(F)cc2)CC1,-2.7*,1,0.047*
S=C1NCN(Cc2cccnc2)CN1c1cccc2ccccc12,·,22,·
CCc1nnc(NC(=O)C2CCC(CNc3c(N4CCCCC4)c(=O)c3=O)CC2)s1 (configuration not stated),-12*,5,0.086
Cc1ccc(NC(=O)c2ccc3c(c2)C(=O)N(Cc2cccnc2)C3=O)c(C)c1,-0.52,34,·
CN1C(=O)C2(OCC(COc3ccc(Cl)cc3)O2)c2ccccc21 (configuration not stated),·,·,0.078
CCOC(=O)c1c(C)oc2c1c(C=NCC1CCCO1)c(O)c1ccccc12 (configuration not stated),-0.049,·,·
CC(=O)NS(=O)(=O)c1ccc(NC(=S)NC(=O)Cc2ccccc2)cc1,-0.3,12,·
CNc1nc(SC(C)C(=O)Nc2ccc(Cl)c(Cl)c2)nc(N2CCOCC2)n1 (configuration not stated),0.35,14,·
COCCCNC(=O)C1CCC(CNS(=O)(=O)c2ccc(Cl)cc2)CC1 (configuration not stated),·,5,0.086
CC1CCc2c(cnc3ncnn23)C1 (configuration not stated),·,14,·
CCOc1cc(CNCCCN2CCOCC2)cc(Br)c1OCc1ccccc1Cl,-1.6*,0,?
COCCCNC(=O)/C(C#N)=C/c1ccc(F)cc1,-3.9*,-2,0.052*
CCOc1ccc(C(=O)NC(=S)Nc2cccc(S(=O)(=O)NC3=NCCC3)c2)cc1,5.7*,18,0.096
